Calls of active or inactive are those of the source. The rule behind the calls is not given here.

Assay [1] is described as follows: Synergistic cytotoxicity against human GCE28 cells assessed as combination index measured after 48 hrs in presence of N-(3-bromophenyl)-1-(2-chloro-2-phenylethyl)-6-(2-morpholinoethylsulfanyl)pyrazolo[3,4-d]pyrimidin-4-amine by Chou-Talalay assay. It counts as functional. The gist of the method:
(§1)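 Each drug pair dosed at a 1:1 molar ratio on the GBM lines and incubated 48 h. CI computed from three independent IC50 experiments (n = 3), reported as mean ± SD.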

The nature of assay [2]: Cytotoxicity against human GIN8 cells derived from invasive region of GBM patient assessed as reduction in cell viability measured after 48 hrs by Prestoblue assay. It counts as functional, cell-based. The procedure, abridged:
(§2)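 Compounds diluted in DMEM containing 10% FBS and applied for 48 h. Viability read by PrestoBlue. IC50 calculated from three independent experiments, mean ± SE. Two-way ANOVA with Dunnett's multiple comparisons test.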

Assay [3] in a line: Cytotoxicity against human GIN28 cells derived from invasive region of GBM patient assessed as reduction in cell viability measured after 48 hrs by Prestoblue assay. The format is functional, cell-based. The procedure, abridged: as §2
A short description of assay [4]: Synergistic cytotoxicity against human GIN28 cells assessed as combination index measured after 48 hrs in presence of N-(3-bromophenyl)-1-(2-chloro-2-phenylethyl)-6-(2-morpholinoethylsulfanyl)pyrazolo[3,4-d]pyrimidin-4-amine by Chou-Talalay assay. The format is functional. The procedure, abridged:
(§3)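 Two kinase inhibitors were combined at a 1:1 molar ratio, diluted in DMEM with 10% FBS, and incubated with the GBM cells for 48 h. Viability was read by PrestoBlue. Combination index values were calculated from three independent IC50 experiments (n = 3) and are reported as mean ± SD.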

Assay [5] in a line: Synergistic cytotoxicity against human GIN28 cells assessed as combination index measured after 48 hrs in presence of 2-[[4-(2-phenylethylamino)-1-[styryl]pyrazolo[3,4-d]pyrimidin-6-yl]amino]ethanol by Chou-Talalay assay. The format is functional. The gist of the method:
as §1

Assay [6] in a line: Antagonistic cytotoxicity against human GIN8 cells assessed as combination index measured after 48 hrs in presence of 2-[[4-(2-phenylethylamino)-1-[styryl]pyrazolo[3,4-d]pyrimidin-6-yl]amino]ethanol by Chou-Talalay assay. The format is functional. The procedure, abridged: as §1
The nature of assay [7]: Synergistic cytotoxicity against human GIN8 cells assessed as combination index measured after 48 hrs in presence of N-(3-bromophenyl)-1-(2-chloro-2-phenylethyl)-6-(2-morpholinoethylsulfanyl)pyrazolo[3,4-d]pyrimidin-4-amine by Chou-Talalay assay. It counts as functional. The procedure, abridged: as §3
Assay [8] in a line: Synergistic cytotoxicity against human GCE28 cells assessed as combination index measured after 48 hrs in presence of 2-[[4-(2-phenylethylamino)-1-[styryl]pyrazolo[3,4-d]pyrimidin-6-yl]amino]ethanol by Chou-Talalay assay. It counts as functional. The procedure, abridged: as §1
Assay [9] can be described thus: Cytotoxicity against human GCE28 cells derived from central tumor core of GBM patient assessed as reduction in cell viability measured after 48 hrs by Prestoblue assay. It counts as functional, cell-based. The procedure, abridged: as §2
For assay [10], the species on record is Homo sapiens. Kind of assay: Induction of apoptosis in human GIN28 cells assessed as increase in caspase 3/7 activation at 10 uM measured after 48 hrs by CellEvent caspase 3/7 probe based fluorescence analysis. It counts as functional, cell-based. The procedure, abridged:
(§4)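 Patient-derived GBM cells were exposed to compound diluted in DMEM containing 10% FBS for 48 h. Activated effector caspases-3/7 were then detected with the CellEvent caspase-3/7 fluorescent probe. Data are mean ± SEM of n = 3. Significance was tested by two-way ANOVA with Dunnett's multiple comparisons test.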

The species named for assay [11] is Homo sapiens. Kind of assay: Induction of apoptosis in human GIN8 cells assessed as increase in caspase 3/7 activation at 10 uM measured after 48 hrs by CellEvent caspase 3/7 probe based fluorescence analysis. It counts as functional, cell-based. The gist of the method:
as §4

The species named for assay [12] is Homo sapiens. Kind of assay: Induction of apoptosis in human GCE28 cells assessed as increase in caspase 3/7 activation at 10 uM measured after 48 hrs by CellEvent caspase 3/7 probe based fluorecence analysis. It counts as functional, cell-based. The procedure, abridged:
as §4

A short description of assay [13]: Additive cytotoxicity against human GIN28 cells assessed as combination index measured after 48 hrs in presence of N-(3-bromophenyl)-1-(2-chloro-2-phenylethyl)6(2morpholinoethylsulfanyl)pyrazolo[3,4-d]pyrimidin-4-amine by Chou-Talalay assay. It counts as functional. The gist of the method:
as §1

The nature of assay [14]: Additive cytotoxicity against human GIN8 cells assessed as combination index measured after 48 hrs in presence of N-(3-bromophenyl)-1-(2-chloro-2-phenylethyl)6(2morpholinoethylsulfanyl)pyrazolo[3,4-d]pyrimidin-4-amine by Chou-Talalay assay. The format is functional. The gist of the method:
as §1

Assay [15] has as its target Serine/threonine-protein kinase Sgk1 (Homo sapiens, UniProt O00141, S422D). The experiment in a line: Inhibition of human N-terminal His6-tagged N-truncated human SGK1 harboring S422D mutant expressed in Sf21 cells using Sgktide-peptide as substrate in presence of [gamma-32P]ATP by scintillation counting method.
Assay [16] is described as follows: Synergistic cytotoxicity against human GCE28 cells assessed as combination index measured after 48 hrs in presence of 3-(4-chlorophenyl)-1-(2-chloro-2-phenylethyl)pyrazolo[3,4-d]pyrimidin-4-amine by Chou-Talalay assay. The format is functional. The gist of the method: as §1
Assay [17] is described as follows: Antagonistic cytotoxicity against human GIN8 cells assessed as combination index measured after 48 hrs in presence of 3-(4-chlorophenyl)-1-(2-chloro-2-phenylethyl)pyrazolo[3,4-d]pyrimidin-4-amine by Chou-Talalay assay. The format is functional. The gist of the method:
as §1

The species entered for assay [18] is Homo sapiens. Kind of assay: Induction of apoptosis in human GCE28 cells assessed as increase in caspase 3/7 activation at 12.5 uM measured after 48 hrs by CellEvent caspase 3/7 probe based fluorescence analysis. The format is functional, cell-based. The procedure, abridged:
(§5)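 Cells exposed 48 h to compounds diluted in 10% FBS DMEM. Activated caspase-3/7 detected with the CellEvent probe. Staurosporine 10.0 μM served as reference inducer. Mean ± SEM (n = 3). Two-way ANOVA with Dunnett's test.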

The species named for assay [19] is Homo sapiens. Kind of assay: Induction of apoptosis in human GIN28 cells assessed as increase in caspase 3/7 activation at 12.5 uM measured after 48 hrs by CellEvent caspase 3/7 probe based fluorescence analysis. The format is functional, cell-based. The gist of the method:
as §5

Assay [20] can be described thus: Synergistic cytotoxicity against human GIN28 cells assessed as combination index measured after 48 hrs in presence of 3-(4-chlorophenyl)-1-(2-chloro-2-phenylethyl)pyrazolo[3,4-d]pyrimidin-4-amine by Chou-Talalay assay. The format is functional. The procedure, abridged:
as §1

The species entered for assay [21] is Homo sapiens. Kind of assay: Induction of apoptosis in human GIN8 cells assessed as increase in caspase 3/7 activation at 12.5 uM measured after 48 hrs by CellEvent caspase 3/7 probe based fluorescence analysis. It counts as functional, cell-based. The procedure, abridged:
as §5

A short description of assay [22]: Additive cytotoxicity against human GCE28 cells assessed as combination index measured after 48 hrs in presence of N-(3-bromophenyl)-1-(2-chloro-2-phenylethyl)6(2morpholinoethylsulfanyl)pyrazolo[3,4-d]pyrimidin-4-amine by Chou-Talalay assay. It counts as functional. The procedure, abridged:
as §1

Sequence of Serine/threonine-protein kinase Sgk1 (O00141 whole entry S422D, the tested form may be a part): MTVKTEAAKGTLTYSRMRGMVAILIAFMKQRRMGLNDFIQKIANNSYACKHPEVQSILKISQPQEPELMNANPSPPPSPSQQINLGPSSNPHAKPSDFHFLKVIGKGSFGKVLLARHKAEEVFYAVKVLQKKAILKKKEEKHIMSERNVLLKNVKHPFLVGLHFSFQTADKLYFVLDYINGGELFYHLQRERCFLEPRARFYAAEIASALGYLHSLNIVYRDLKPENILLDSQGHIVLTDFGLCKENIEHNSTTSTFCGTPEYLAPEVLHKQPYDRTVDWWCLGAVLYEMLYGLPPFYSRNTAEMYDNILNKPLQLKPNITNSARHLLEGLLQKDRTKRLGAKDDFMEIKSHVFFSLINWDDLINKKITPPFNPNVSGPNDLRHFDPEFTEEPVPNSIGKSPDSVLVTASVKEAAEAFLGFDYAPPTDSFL

For the compound `Nc1ncnc2c1c(-c1ccc(Cl)cc1)nn2CC(Cl)c1ccccc1` (stereo not given), the CI in assay [1] stood at 0.88; in [4], 0.76; in assay [5], 0.57; in assay [6], 1.13; in assay [7], 0.53; in [8], 0.46. The IC50 in assay [2] turned out to be 54.7 µM; in assay [3] it was 49.8 µM; in assay [9] it was 47.6 µM.
As to `CN[C@@H]1C[C@H]2O[C@@](C)([C@@H]1OC)n1c3ccccc3c3c4c(c5c6ccccc6n2c5c31)C(=O)NC4`, the outcome in assay [10], in assay [11] and in assay [12] was Active.
With `OCCNc1nc(NCCc2ccccc2)c2cnn(/C=C/c3ccccc3)c2n1`, the CI in assay [13] was 0.9; in [14], 0.99; in assay [16], 0.46; in [17] it was 1.13; in assay [20] it was 0.57; in [22], 0.97. Further, the IC50 in assay [2] was found to be 10.5 µM; in assay [3] it was 14.4 µM; in assay [9] it was 10.7 µM. In assay [15], the Ki turned out to be 0.6 µM. In addition, the result in assay [18] and in assay [21] was Active. For the same compound, the outcome in [19] was inactive.

The values above are taken from ChEMBL document CHEMBL4613280, “Development of Pyrazolo[3,4-d]pyrimidine Kinase Inhibitors as Potential Clinical Candidates for Glioblastoma Multiforme” (ACS Med Chem Lett, 2020).
